ChEMBL document CHEMBL3877287, “Analogue based drug design, synthesis, molecular docking and anticancer evaluation of novel chromene sulfonamide hybrids as aromatase inhibitors and apoptosis enhancers” (Eur J Med Chem, 2016)

What was measured:
[1] = Cytotoxicity against human T47D cells after 48 hrs by sulforhodamine B assay; format: functional, cell-based
In short: (§1)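 Cells grown in RPMI 1640 with 10% heat-inactivated FBS and 1% penicillin-streptomycin-amphotericin B at 37 °C, 5% CO2, passages 5–20. Plated at 10⁴ cells/well with 24 h recovery. Exposed to 5, 12, 25 and 50 μmol/L from DMSO stock (final DMSO <0.1%), triplicate wells, 48 h. TCA-fixed, SRB-stained, read by ELISA reader. IC50 fitted with Hill-type equation.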

Aromatase [2] = molecular target: T1, Aromatase (Homo sapiens, UniProt P11511); assay: Inhibition of aromatase activity in human T47D cells at 100 uL after 24 hrs; format: cell-based; set-up: concentration or dose not given beside the values
T1 sequence (P11511 whole entry): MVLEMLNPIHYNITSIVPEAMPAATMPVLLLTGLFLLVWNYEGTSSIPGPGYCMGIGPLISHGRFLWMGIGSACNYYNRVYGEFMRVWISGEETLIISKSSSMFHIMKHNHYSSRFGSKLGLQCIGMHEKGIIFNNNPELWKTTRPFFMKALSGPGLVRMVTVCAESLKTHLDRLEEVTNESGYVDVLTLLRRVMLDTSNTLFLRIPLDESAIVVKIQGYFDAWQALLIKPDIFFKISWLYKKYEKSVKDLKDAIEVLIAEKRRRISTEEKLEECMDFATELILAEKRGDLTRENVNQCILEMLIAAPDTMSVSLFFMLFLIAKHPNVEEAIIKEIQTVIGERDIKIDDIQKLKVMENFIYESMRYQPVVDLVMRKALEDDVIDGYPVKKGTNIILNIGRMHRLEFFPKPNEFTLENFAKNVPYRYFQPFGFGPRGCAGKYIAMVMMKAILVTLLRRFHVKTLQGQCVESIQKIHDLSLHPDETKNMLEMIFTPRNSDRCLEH
In short: (§2)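 T47D cells in RPMI 1640 with 10% FBS and 1% penicillin-streptomycin, seeded at 1.2–1.8 × 10,000 cells/well in 100 µL medium plus 100 µL compound. Cells treated 24 h, including serial dilutions for IC50. Aromatase (CYP19A1) then measured with a human ELISA kit.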

Aromatase [3] = molecular target: T1, Aromatase; assay: Inhibition of aromatase activity in human T47D cells after 24 hrs; format: cell-based; in short: as §2
T47D [4] = assay: Induction of apoptosis in human T47D cells assessed as Bcl-xl level at IC50 (reference value: 754565 IU/ml); format: functional
[5] = Induction of apoptosis in human T47D cells assessed as upregulation of active caspase 3 level by immunoassay relative to letrozole; format: functional, cell-based
[6] = Induction of apoptosis in human T47D cells assessed as upregulation of caspase 8 at IC50 after 48 hrs by ELISA method relative to control; format: functional, cell-based
In short: (§3)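 Cells grown in RPMI 1640 with 10% FBS at 37 °C, plated at 1.2–1.8 × 10,000 cells/well and exposed to compound for 48 h. Lysed in cell extraction buffer, diluted in standard diluent. Caspase-8 and caspase-9 measured separately by human ELISA, absorbance 450 nm. Fold versus control.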

[7] = Cytotoxicity against human 184A1 cells after 48 hrs by sulforhodamine B assay; format: toxicity, cell-based; in short: as §1
[8] = Induction of apoptosis in human T47D cells assessed as upregulation of active caspase 3 level at IC50 by immunoassay relative to control; format: functional, cell-based
In short: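 Cells washed with PBS and lysed in extraction buffer with protease inhibitors (1 mL per 10⁷ cells). Lysate diluted just before assay. Active caspase-3 measured by human sandwich immunoassay with absorbance at 450 nm read within 30 min. Expressed as fold versus control cells.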

[9] = Induction of apoptosis in human T47D cells assessed as upregulation of caspase 9 at IC50 after 48 hrs by ELISA method relative to control; format: functional, cell-based; in short: as §3
T47D [10] = assay: Induction of apoptosis in human T47D cells assessed as decrease in Bcl2 level at IC50 relative to control; format: functional
T47D [11] = assay: Induction of apoptosis in human T47D cells assessed as Bcl2 level at IC50 (reference value: 568019 IU/ml); format: functional
T47D [12] = assay: Induction of apoptosis in human T47D cells assessed as Bax level at IC50 (reference value: 24.6 IU/ml); format: functional
T47D [13] = assay: Induction of apoptosis in human T47D cells assessed as increase in Bax/Bcl2 ratio at IC50 relative to control; format: functional
T47D [14] = assay: Induction of apoptosis in human T47D cells assessed as decrease in Bcl-xl level at IC50 relative to control; format: functional
[15] = Cell cycle arrest in human T47D cells assessed as G1 phase accumulation at 9.2 uM by propidium iodide staining based cytometry (reference value: 64.92%); format: functional
In short: (§4)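 T47D cells exposed to test compound at 9.2 μM. Cells stained with propidium iodide per kit procedure and run on a DNA cytometer. PBMCs of known DNA content served as reference for DNA index. Percent of cells in G1, S and G2/M phases compared with untreated control.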

[16] = Cell cycle arrest in human T47D cells assessed as S phase accumulation at 9.2 uM by propidium iodide staining based cytometry (reference value: 17.14%); format: functional; in short: as §4
T47D [17] = assay: Induction of apoptosis in human T47D cells at 9.2 uM by propidium iodide staining based cytometry (reference value: 2.13%); format: functional
[18] = Cell cycle arrest in human T47D cells assessed as G2/M phase accumulation at 9.2 uM by propidium iodide staining based cytometry (reference value: 15.81%); format: functional; in short: as §4

Compound	IC50 [1]	inhibition (INH) (Aromatase [2])	further results
Cc1cc(NS(=O)(=O)c2ccc(N/C=C\C(=O)c3cc4ccccc4oc3=O)cc2)nc(C)n1	100 µM		
O=C(/C=C\Nc1ccc(S(=O)(=O)Nc2ccc3cn[nH]c3c2)cc1)c1cc2ccccc2oc1=O	96.5 µM		
Cc1noc(NS(=O)(=O)c2ccc(N/C=C\C(=O)c3cc4ccccc4oc3=O)cc2)c1C	68.4 µM	20%	
O=C(/C=C\Nc1ccc(S(=O)(=O)Nc2cnc3ccccc3n2)cc1)c1cc2ccccc2oc1=O	86.9 µM		
O=C(C=CNc1ccc(S(=O)(=O)c2ccc(NC=CC(=O)c3cc4ccccc4oc3=O)cc2)cc1)c1cc2ccccc2oc1=O	70.3 µM		
Nc1ccc(S(=O)(=O)c2ccc(N/C=C\C(=O)c3cc4ccccc4oc3=O)cc2)cc1	91.9 µM		
O=C(/C=C\Nc1ccc(S(=O)(=O)Nc2ncccn2)cc1)c1cc2ccccc2oc1=O	75.2 µM	41%	
Cc1cc(NS(=O)(=O)c2ccc(N/C=C\C(=O)c3cc4ccccc4oc3=O)cc2)on1	75.6 µM	28%	
COc1cc(NS(=O)(=O)c2ccc(N/C=C\C(=O)c3cc4ccccc4oc3=O)cc2)nc(OC)n1	37.8 µM	44%	
O=C(/C=C\Nc1ccc(S(=O)(=O)Nc2ccccn2)cc1)c1cc2ccccc2oc1=O	37.6 µM	65%	IC50 (Aromatase [3]): 12.5 µM
N=C(N)NS(=O)(=O)c1ccc(N/C=C\C(=O)c2cc3ccccc3oc2=O)cc1	87.6 µM	30%	
COc1cccc2c1C(=O)c1c(O)c3c(c(O)c1C2=O)C[C@@](O)(C(=O)CO)C[C@@H]3O[C@H]1C[C@H](N)[C@H](O)[C@H](C)O1 [DOXORUBICIN]	9.8 µM		
Cc1cc(C)nc(NS(=O)(=O)c2ccc(N/C=C\C(=O)c3cc4ccccc4oc3=O)cc2)n1	62.2 µM	30%	
COc1cnc(NS(=O)(=O)c2ccc(N/C=C\C(=O)c3cc4ccccc4oc3=O)cc2)nc1	8.8 µM	81%	Activity (T47D [4]): 6776 IU/ml; fold change (FC) [5]: 1.3; fold change (FC) [6]: 21.8; IC50 at 48 h [7]: 172 µM; fold change (FC) [8]: 20.6; fold change (FC) [9]: 9.91; fold change (FC) (T47D [10]): 819.65; Activity (T47D [11]): 693 IU/ml; IC50 (Aromatase [3]): 6.07 µM; Activity (T47D [12]): 176887 IU/ml; fold change (FC) (T47D [13]): 5936; fold change (FC) (T47D [14]): 111.35
O=C(/C=C\Nc1ccc(S(=O)(=O)Nc2ccnn2-c2ccccc2)cc1)c1cc2ccccc2oc1=O	9.2 µM	70%	Activity [15]: 9.2%; Activity (T47D [4]): 384 IU/ml; fold change (FC) [5]: 3; fold change (FC) [6]: 40; IC50 at 48 h [7]: 184 µM; fold change (FC) [8]: 45; Activity [16]: 14.6%; fold change (FC) [9]: 10; fold change (FC) (T47D [10]): 369; Activity (T47D [11]): 1540 IU/ml; IC50 (Aromatase [3]): 5.09 µM; Activity (T47D [12]): 402127 IU/ml; Activity (T47D [17]): 31.7%; fold change (FC) (T47D [13]): 33000; Activity [18]: 44.5%; fold change (FC) (T47D [14]): 1965
COc1ncnc(NS(=O)(=O)c2ccc(N/C=C\C(=O)c3cc4ccccc4oc3=O)cc2)c1OC	9.8 µM	69%	IC50 (Aromatase [3]): 4.66 µM
Cc1nnc(NS(=O)(=O)c2ccc(N/C=C\C(=O)c3cc4ccccc4oc3=O)cc2)s1	94 µM		
Cc1ccnc(NS(=O)(=O)c2ccc(N/C=C\C(=O)c3cc4ccccc4oc3=O)cc2)n1	24.5 µM	67%	IC50 (Aromatase [3]): 9.52 µM
NS(=O)(=O)c1ccc(N/C=C\C(=O)c2cc3ccccc3oc2=O)cc1	109 µM		
CN(C)/C=C/C(=O)c1cc2ccccc2oc1=O	146 µM		
